Blank lines part the entries; values can stand above or below the molecule they belong to.
Experiments:
[1] = tested on: Ecoil-EGF; assay: SPR capture of Ecoil-EGF on Kcoil surfaces; type: binding; conditions: 10 μL/min
Summary of the method: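 Biacore T100 SPR on CM5 dextran chips, HBS-EP running buffer, 25 °C, 10 Hz collection. A test injection gave the Ecoil-EGF capture rate (RU/s), used to capture about 10 RU. Ecoil-EGF was at 0.05 µg/mL on thiol-coupled Kcoil and 0.1 µg/mL on amine-coupled monomeric or dimeric Kcoil. Surfaces were regenerated with two 15 s pulses of 6 M guanidium-HCl.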

[2] = tested on: Ecoil-tagged FcγRIIIa (V158); assay: SPR capture of Ecoil-tagged FcγRIIIa on Kcoil surfaces; type: binding; conditions: for FcγRIIIa capture rate: Ecoil-tagged FcγRIIIa 0.25 μg/mL, 10 μL/min, from 25 s test injection
Summary of the method: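 FcγRIIIa V158 was Ecoil-tagged, expressed transiently in CHO-3E7 and purified by metal affinity. Biacore T100 SPR used CM5 chips in HBS-EP at 25 °C. Kcoil surfaces were amine-coupled Cys-free, thiol-coupled Cys- or amine-coupled dimeric Cys-Kcoil. A short 25 s injection gave the capture rate, assumed constant, to set the injection time for a 20 RU capture. The test was repeated before each batch.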

[3] = tested on: Ecoil peptide; assay: SPR Ecoil peptide interaction with grafted Kcoil peptide; type: binding; conditions: comparison of the three grafting strategies
[4] = tested on: EGFR phosphorylation; conditions: read-out: EC50 for EGFR phosphorylation in solution; cited from earlier work
[5] = Ecoil-EGF/hEGF capture on glass slides by ELISA; type: binding; conditions: 5 nM hEGF stock, mean ± SD, n = 3
[6] = target: cysteine-free azidohomoalanine-terminated Kcoil, AhaGG-(KVSALKE)5; assay: SPR
[7] = target: dimeric Kcoil–Kcoil peptide (oxidized Cys-Kcoil, linked by a disulfide bond); assay: SPR

Molecule: AhaGG-(KVSALKE)5 [Cys-free Kcoil]
Ecoil-EGF capture rate ([1]; Ecoil-EGF 0.1 μg/mL): 0.32 RU/s
FcγRIIIa capture rate [2]: 0.06 RU/s
Ecoil-tagged FcγRIIIa capture (in words) ([2]; SPR, 20 RU target): furthest from the 20 RU target

Molecule: CGG-(KVSALKE)5 [Cys-Kcoil]
Ecoil-EGF capture rate ([1]; Ecoil-EGF 0.05 μg/mL): 1.32 RU/s
bioavailability (in words) [3]: highest percentage of bioavailability
FcγRIIIa capture rate [2]: 0.57 RU/s

Molecule: hEGF: Recombinant human EGF (hEGF, #236-EG)
EC50 [4]: 4 nM
density on amine surface after 2 h (non-specific adsorption) ([5]; amine surface): 0.50 ± 0.01 pmol/cm^2
density on thiol surface after 2 h (non-specific adsorption) ([5]; thiol surface): 0.50 ± 0.01 pmol/cm^2

koff [6]: 0.000308 s⁻¹
koff [7]: 0.000468 s⁻¹
Molecule: Ac-EVSALEKEVSALEKEVSALEKEVSALEKEVSALEK-NH2 [Ecoil peptide [(EVSALEK)5]]
